# Results from ChEMBL document CHEMBL4689842, “EUbOPEN Chemogenomics Library wave 1” (2021).
# Tested on: HEK-293T
# Experiment: Multiplex assay against HEK293T;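 as to Population Tubulin-Different-Phenotype (%): share of the cells with healthy nuclei that show this phenotype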
# Type: toxicity, cell-based
# Settings: human
# Summary of the method: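 Phenotypes for tubulin, mitochondrial mass and membrane permeability are expressed as per cents of healthy-nucleus cells. Cells were stained live at seeding with Hoechst33342, BioTracker Green Microtubule Cytoskeleton Dye, MitoTracker Red and Annexin V Alexa Fluor 680, then imaged after compound addition on a CQ1 microscope at 37°C and 5% CO2. Machine-learning gating in CellPathfinder separated Hoechst high-intensity objects from normal cells, divided normal cells by nuclear state (healthy, pyknosed, fragmented) and divided pyknosed cells into mitotic or apoptotic.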
# [1] = 12 h, 1 µM, compound concentration 1 uM, replicate 1
# [2] = 12 h, 1 µM, compound concentration 1 uM, replicate 2
# [3] = 12 h, 10 µM, compound concentration 10 uM, replicate 1
# [4] = 12 h, 10 µM, compound concentration 10 uM, replicate 2
# [5] = 24 h, 1 µM, compound concentration 1 uM, replicate 1
# [6] = 24 h, 1 µM, compound concentration 1 uM, replicate 2
# [7] = 24 h, 10 µM, compound concentration 10 uM, replicate 1
# [8] = 24 h, 10 µM, compound concentration 10 uM, replicate 2
# [9] = 48 h, 1 µM, compound concentration 1 uM, replicate 1
# [10] = 48 h, 1 µM, compound concentration 1 uM, replicate 2
# [11] = 48 h, 10 µM, compound concentration 10 uM, replicate 1
# [12] = 48 h, 10 µM, compound concentration 10 uM, replicate 2
smiles,measurement,setting,value
O=C(c1cc2c(cc1F)OC(c1ccc(F)cc1)(c1ccc(Cl)cc1Cl)O2)N1CCOCC1 (centres undefined),Population Apoptotic (%),[1],45%
same,Population Fragmented Nuclei (%),[1],17%
same,Population Healthy Nuclei (%),[1],37%
same,Population Hoechst High Intensity Objects (%),[1],12%
same,Population Membrane Permeable-Phenotype (%),[1],1%
same,Population Mitochondria Different-Phenotype (%),[1],87%
same,Population Mitotic Cells (%),[1],54%
same,Population Normal (%),[1],87%
same,Population Pyknosed Nuclei (%),[1],44%
same,Population Tubulin-Different-Phenotype (%),[1],54%
same,Total Cell Count,[1],214
same,Population Apoptotic (%),[2],16%
same,Population Fragmented Nuclei (%),[2],5%
same,Population Healthy Nuclei (%),[2],35%
same,Population Hoechst High Intensity Objects (%),[2],5%
same,Population Membrane Permeable-Phenotype (%),[2],3%
same,Population Mitochondria Different-Phenotype (%),[2],24%
same,Population Mitotic Cells (%),[2],84%
same,Population Normal (%),[2],94%
same,Population Pyknosed Nuclei (%),[2],59%
same,Population Tubulin-Different-Phenotype (%),[2],23%
same,Total Cell Count,[2],268
same,Population Apoptotic (%),[3],64%
same,Population Fragmented Nuclei (%),[3],10%
same,Population Healthy Nuclei (%),[3],17%
same,Population Hoechst High Intensity Objects (%),[3],17%
same,Population Membrane Permeable-Phenotype (%),[3],0%
same,Population Mitochondria Different-Phenotype (%),[3],94%
same,Population Mitotic Cells (%),[3],35%
same,Population Normal (%),[3],82%
same,Population Pyknosed Nuclei (%),[3],72%
same,Population Tubulin-Different-Phenotype (%),[3],97%
same,Total Cell Count,[3],264
same,Population Apoptotic (%),[4],54%
same,Population Fragmented Nuclei (%),[4],8%
same,Population Healthy Nuclei (%),[4],8%
same,Population Hoechst High Intensity Objects (%),[4],9%
same,Population Mitochondria Different-Phenotype (%),[4],58%
same,Population Mitotic Cells (%),[4],45%
same,Population Normal (%),[4],90%
same,Population Pyknosed Nuclei (%),[4],82%
same,Population Tubulin-Different-Phenotype (%),[4],83%
same,Total Cell Count,[4],153
same,Population Apoptotic (%),[5],48%
same,Population Fragmented Nuclei (%),[5],15%
same,Population Healthy Nuclei (%),[5],34%
same,Population Hoechst High Intensity Objects (%),[5],15%
same,Population Membrane Permeable-Phenotype (%),[5],0%
same,Population Mitochondria Different-Phenotype (%),[5],79%
same,Population Mitotic Cells (%),[5],51%
same,Population Normal (%),[5],84%
same,Population Pyknosed Nuclei (%),[5],50%
same,Population Tubulin-Different-Phenotype (%),[5],43%
same,Total Cell Count,[5],216
same,Population Apoptotic (%),[6],14%
same,Population Fragmented Nuclei (%),[6],3%
same,Population Healthy Nuclei (%),[6],60%
same,Population Hoechst High Intensity Objects (%),[6],3%
same,Population Membrane Permeable-Phenotype (%),[6],1%
same,Population Mitochondria Different-Phenotype (%),[6],36%
same,Population Mitotic Cells (%),[6],85%
same,Population Normal (%),[6],96%
same,Population Pyknosed Nuclei (%),[6],35%
same,Population Tubulin-Different-Phenotype (%),[6],39%
same,Total Cell Count,[6],330
same,Population Fragmented Nuclei (%),[7],11%
same,Population Healthy Nuclei (%),[7],19%
same,Population Hoechst High Intensity Objects (%),[7],16%
same,Population Membrane Permeable-Phenotype (%),[7],2%
same,Population Mitochondria Different-Phenotype (%),[7],86%
same,Population Normal (%),[7],83%
same,Population Pyknosed Nuclei (%),[7],68%
same,Population Tubulin-Different-Phenotype (%),[7],95%
same,Total Cell Count,[7],274
same,Population Apoptotic (%),[8],53%
same,Population Fragmented Nuclei (%),[8],9%
same,Population Healthy Nuclei (%),[8],13%
same,Population Hoechst High Intensity Objects (%),[8],7%
same,Population Membrane Permeable-Phenotype (%),[8],10%
same,Population Mitochondria Different-Phenotype (%),[8],63%
same,Population Mitotic Cells (%),[8],46%
same,Population Normal (%),[8],92%
same,Population Pyknosed Nuclei (%),[8],77%
same,Population Tubulin-Different-Phenotype (%),[8],89%
same,Total Cell Count,[8],154
same,Population Apoptotic (%),[9],57%
same,Population Fragmented Nuclei (%),[9],16%
same,Population Healthy Nuclei (%),[9],44%
same,Population Hoechst High Intensity Objects (%),[9],18%
same,Population Membrane Permeable-Phenotype (%),[9],0%
same,Population Mitochondria Different-Phenotype (%),[9],48%
same,Population Mitotic Cells (%),[9],42%
same,Population Normal (%),[9],81%
same,Population Pyknosed Nuclei (%),[9],38%
same,Population Tubulin-Different-Phenotype (%),[9],40%
same,Total Cell Count,[9],232
same,Population Apoptotic (%),[10],22%
same,Population Fragmented Nuclei (%),[10],5%
same,Population Healthy Nuclei (%),[10],76%
same,Population Hoechst High Intensity Objects (%),[10],3%
same,Population Membrane Permeable-Phenotype (%),[10],2%
same,Population Mitochondria Different-Phenotype (%),[10],11%
same,Population Mitotic Cells (%),[10],77%
same,Population Normal (%),[10],96%
same,Population Pyknosed Nuclei (%),[10],18%
same,Population Tubulin-Different-Phenotype (%),[10],29%
same,Total Cell Count,[10],557
same,Population Apoptotic (%),[11],53%
same,Population Fragmented Nuclei (%),[11],16%
same,Population Healthy Nuclei (%),[11],26%
same,Population Hoechst High Intensity Objects (%),[11],10%
same,Population Membrane Permeable-Phenotype (%),[11],19%
same,Population Mitochondria Different-Phenotype (%),[11],33%
same,Population Mitotic Cells (%),[11],46%
same,Population Normal (%),[11],89%
same,Population Pyknosed Nuclei (%),[11],57%
same,Population Tubulin-Different-Phenotype (%),[11],87%
same,Total Cell Count,[11],264
same,Population Apoptotic (%),[12],58%
same,Population Fragmented Nuclei (%),[12],8%
same,Population Healthy Nuclei (%),[12],24%
same,Population Hoechst High Intensity Objects (%),[12],8%
same,Population Membrane Permeable-Phenotype (%),[12],25%
same,Population Mitochondria Different-Phenotype (%),[12],61%
same,Population Mitotic Cells (%),[12],41%
same,Population Normal (%),[12],91%
same,Population Pyknosed Nuclei (%),[12],66%
same,Population Tubulin-Different-Phenotype (%),[12],83%
same,Total Cell Count,[12],158
